Source: ChEMBL document CHEMBL1126943, “N-substituted dibenzoxazepines as analgesic PGE2 antagonists” (J Med Chem, 1993)
Several values for one entry are separate records, joined by “and”; a condition that tells them apart may be missing. Equal entries are not always repeated. Activity calls are given as the source filed them. The calls are words filed in the database; no cut-off is given here.

Experiments:
Cavia porcellus [1] = species on record: Cavia porcellus; experiment: Antinociceptive activity against PGE-2 in guinea pig ileum at 3 uM; format: functional; settings: read-out: pA2 (converted)
In short: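 Ileum segments (2 cm) from male Hartley guinea pigs were held in modified Tyrode with atropine (0.14 μM) and pyrilamine (2.5 μM), at 37 °C under 95% O2/5% CO2 and 1 g tension. PGE2 concentration–response curves (2 min per dose) were run without and then with test compound. pA2 was calculated from the dose ratio at 3 μM compound.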

Cavia porcellus [2] = species on record: Cavia porcellus; experiment: Antinociceptive activity against PGE-2 in guinea pig ileum at 3 uM; inactive; format: functional, organism-based
Mus musculus [3] = experiment: Antinociception at dosage of 30 mg/kg administered in 10 mice.; format: functional
In short: (§1)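 Male albino CD-1 mice, 20–30 g, were given test compound sc or ig (0.1 mL/10 g) at 30 mg/kg. After 25 min they received 0.025% (w/v) phenylbenzoquinone ip. Writhes were counted for 10 min, starting 5 min later. A mouse counted as protected if its writhes were ≤ half the median of that day's saline group. The result is the number of mice protected.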

Mus musculus [4] = experiment: Effective dose required for writhing response in mouse […] on sc administration; format: functional
In short: (§2)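 In the mouse phenylbenzoquinone writhing test, male CD-1 mice (20–30 g) were dosed ig or sc. After 25 min, 0.025% phenylbenzoquinone was given ip, and writhes were counted over 10 min beginning 5 min later. Protection meant ≤ half the saline median. The ED50 is the dose protecting 50% of mice, with 95% confidence limits from maximum likelihood.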

Mus musculus [5] = experiment: Effective dose required for writhing response in mouse […] on ig administration; format: functional; settings: po; in short: as §2
Mus musculus [6] = experiment: Compound was evaluated for antinociception at dosage of 30 mg/kg administered in 9 mice; format: functional; in short: as §1

CC(=O)NNC(=O)N1Cc2ccccc2Oc2ccc(Cl)cc21
Kb (Cavia porcellus [1]): 3160 nM

Cl.O=C(Cc1ccccn1)NNC(=O)N1Cc2ccccc2Oc2ccc(Cl)cc21
pA2 (Cavia porcellus [2]): inactive | No. of mice (Mus musculus [3]): 2

Cl.O=C(NNC(=O)N1Cc2ccccc2Oc2ccc(Cl)cc21)c1ccccn1
pA2 (Cavia porcellus [2]): inactive | No. of mice (Mus musculus [3]; 30 mg/kg): 3 and 2

O=C(/C=C/c1cccnc1)NNC(=O)N1Cc2ccccc2Oc2ccc(Cl)cc21
No. of mice (Mus musculus [3]; 30 mg/kg): 6 and 5

CCCCCC(=O)NNC(=O)N1Cc2ccccc2Oc2ccc(Cl)cc21
Kb (Cavia porcellus [1]): 251 nM

Cl.O=C(/C=C/c1ccncc1)NNC(=O)N1Cc2ccccc2Oc2ccc(Cl)cc21
No. of mice (Mus musculus [3]; 30 mg/kg): 2 and 4

O=C(CCCc1ccncc1)NNC(=O)N1Cc2ccccc2Oc2ccc(Cl)cc21
ED50 (Mus musculus [4]): 9.7 mg/kg | No. of mice (Mus musculus [3]): 6

Cl.O=C(CCc1ccncc1)NNC(=O)N1Cc2ccccc2Oc2ccc(Cl)cc21
ED50 (Mus musculus [4]): 6.3 mg/kg | ED50 (Mus musculus [5]): 6.8 mg/kg | Kb (Cavia porcellus [1]): 316 nM

Cl.O=C(NNC(=O)C(F)(F)C(O)c1ccccn1)N1Cc2ccccc2Oc2ccc(Cl)cc21 (stereo not given)
ED50 (Mus musculus [4]): 7.1 mg/kg | ED50 (Mus musculus [5]): 9.1 mg/kg | Kb (Cavia porcellus [1]): 31.6 nM

CCCC(=O)NNC(=O)N1Cc2ccccc2Oc2ccc(Cl)cc21
Kb (Cavia porcellus [1]): 1000 nM

Cl.O=C(CCc1ccccn1)NNC(=O)N1Cc2ccccc2Oc2ccc(Cl)cc21
ED50 (Mus musculus [4]): 9.8 mg/kg | ED50 (Mus musculus [5]): 5.8 mg/kg | Kb (Cavia porcellus [1]): 398 nM

Cl.O=C(Cc1ccncc1)NNC(=O)N1Cc2ccccc2Oc2ccc(Cl)cc21
No. of mice (Mus musculus [6]): 3 | No. of mice (Mus musculus [3]): 1

Cl.O=C(/C=C/c1ccccn1)NNC(=O)N1Cc2ccccc2Oc2ccc(Cl)cc21
pA2 (Cavia porcellus [2]): inactive | No. of mice (Mus musculus [3]; 30 mg/kg): 1 and 2

Cl.O=C(Cc1cccnc1)NNC(=O)N1Cc2ccccc2Oc2ccc(Cl)cc21
No. of mice (Mus musculus [3]; 30 mg/kg): 3 and 5

O=C(CCc1cc[n+]([O-])cc1)NNC(=O)N1Cc2ccccc2Oc2ccc(Cl)cc21
No. of mice (Mus musculus [3]): 5

CC(=O)Oc1ccccc1C(=O)O [ASPIRIN]
ED50 (Mus musculus [5]): 42.3 mg/kg

Cl.O=C(NNC(=O)C(F)(F)Cc1ccccn1)N1Cc2ccccc2Oc2ccc(Cl)cc21
ED50 (Mus musculus [5]): 9.7 mg/kg

Cl.O=C(NNC(=O)N1Cc2ccccc2Oc2ccc(Cl)cc21)c1ccncc1
pA2 (Cavia porcellus [2]): inactive | No. of mice (Mus musculus [3]; 30 mg/kg): 1 and 2

O=C(Cc1ccccc1)NNC(=O)N1Cc2ccccc2Oc2ccc(Cl)cc21
Kb (Cavia porcellus [1]): 1000 nM

Cl.O=C(NNC(=O)N1Cc2ccccc2Oc2ccc(Cl)cc21)c1cccnc1
pA2 (Cavia porcellus [2]): inactive | No. of mice (Mus musculus [3]; 30 mg/kg): 3 and 1

O=C(CCCCCl)NNC(=O)N1Cc2ccccc2Oc2ccc(Cl)cc21 [PINADOLINE]
Kb (Cavia porcellus [1]): 631 nM

Cl.O=C(CCc1cccnc1)NNC(=O)N1Cc2ccccc2Oc2ccc(Cl)cc21
No. of mice (Mus musculus [3]; 30 mg/kg): 6 and 5

O=C(CCc1cccc[n+]1[O-])NNC(=O)N1Cc2ccccc2Oc2ccc(Cl)cc21
No. of mice (Mus musculus [3]; 30 mg/kg): 1 and 3

Cl.O=C(CCCc1ccccn1)NNC(=O)N1Cc2ccccc2Oc2ccc(Cl)cc21
No. of mice (Mus musculus [3]; 30 mg/kg): 4 and 5

Cl.O=C(NNC(=O)C(F)(F)C(O)c1ccncc1)N1Cc2ccccc2Oc2ccc(Cl)cc21 (stereo not given)
No. of mice (Mus musculus [3]): 5 | ED50 (Mus musculus [5]): 12.3 mg/kg

CC(C)Cc1ccc(C(C)C(=O)O)cc1 (stereo not given) [IBUPROFEN]
ED50 (Mus musculus [5]): 4.8 mg/kg
